In ChEMBL document CHEMBL4028903 (J Med Chem, 2017):
In brackets after ≈: the same amount, converted by molar mass. Activity calls are given as the source filed them. The calls are words filed in the database; no cut-off is given here.

Tests used:
Rattus norvegicus [1] = assay: In vivo agonist activity at FXR in po dosed Sprague-Dawley rat assessed as induction of FGF15 protein level in plasma administered once daily for 14 days measured 7 hrs post last dose on day 14; type: functional, organism-based
[2] = Solubility of the compound in fasted state simulated intestinal fluid at pH 6.8; type: physicochemical
[3] = Dissociation constant, pKa of compound; type: physicochemical
[4] = Terminal half life in rat at 3 mg/kg, iv by LC-MS/MS analysis; type: ADME, organism-based; settings: in vivo, read-out: beta t1/2 (converted)
Outline: (§1)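 Rats were dosed IV as a solution in 75% PEG300:25% D5W, or orally as a suspension in 0.5% methylcellulose, 0.5% Tween80 and 99% water.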

[5] = AUC in rat at 10 mg/kg, po administered via gavage by LC-MS/MS analysis; type: ADME, organism-based; settings: in vivo; outline: as §1
Rattus norvegicus [6] = assay: In vivo agonist activity at FXR in Sprague-Dawley rat assessed as induction of SHP mRNA level in liver at 0.01 mg/kg, po qd for 14 days measured 7 hrs post last dose on day 14 by qPCR analysis; type: functional, organism-based
Rattus norvegicus [7] = assay: In vivo agonist activity at FXR in Sprague-Dawley rat assessed as induction of FGF15 mRNA level in ileum at 0.01 mg/kg, po qd for 14 days measured 7 hrs post last dose on day 14 by qPCR analysis; type: functional, organism-based
Rattus norvegicus [8] = assay: In vivo agonist activity at FXR in Sprague-Dawley rat assessed as serum triglyceride level at 0.3 mg/kg, po administered once daily for 14 days measured 24 hrs post last dose; type: functional
[9] = Drug uptake in Sprague-Dawley rat liver at 0.3 mg/kg, po qd administered via gavage measured 1 hr post last dose on day 14 by LC-MS/MS analysis; type: ADME, organism-based; settings: read-out: Drug uptake
Outline: (§2)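 Drug concentration in liver was quantified from tissue homogenates, so these are total levels. Unbound liver concentration was not determined.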

[10] = Drug uptake in Sprague-Dawley rat liver at 0.1 mg/kg, po qd administered via gavage measured 1 hr post last dose on day 14 by LC-MS/MS analysis; type: ADME, organism-based; settings: read-out: Drug uptake; outline: as §2
[11] = Drug uptake in Sprague-Dawley rat plasma at 0.1 mg/kg, po qd administered via gavage measured 1 hr post last dose on day 14 by LC-MS/MS analysis; type: ADME, organism-based
[12] = Drug uptake in Sprague-Dawley rat liver at 0.03 mg/kg, po qd administered via gavage measured 1 hr post last dose on day 14 by LC-MS/MS analysis; type: ADME, organism-based; settings: read-out: Drug uptake; outline: as §2
[13] = Drug uptake in Sprague-Dawley rat liver at 0.003 mg/kg, po qd administered via gavage measured 1 hr post last dose on day 14 by LC-MS/MS analysis; type: ADME, organism-based; settings: read-out: Drug uptake; outline: as §2
Rattus norvegicus [14] = assay: Dose normalized AUC (0 to 24 hrs) in Sprague-Dawley rat at 3 mg/kg, po qd administered via gavage measured on day 1 by LC-MS/MS analysis; type: ADME, organism-based; settings: in vivo
Rattus norvegicus [15] = assay: Dose normalized AUC (0 to 24 hrs) in Sprague-Dawley rat at 0.3 mg/kg, po qd administered via gavage measured on day 11 by LC-MS/MS analysis; type: ADME, organism-based; settings: in vivo
Rattus norvegicus [16] = assay: Dose normalized AUC (0 to 24 hrs) in Sprague-Dawley rat at 0.003 mg/kg, po qd administered via gavage measured on day 11 by LC-MS/MS analysis; type: ADME, organism-based; settings: in vivo
[17] = AUC (0 to 24 hrs) in Sprague-Dawley rat at 1 mg/kg, po qd administered via gavage measured on day 11 by LC-MS/MS analysis; type: ADME, organism-based; set-up: time < 24 hr, dose 1 mg/kg, route oral; settings: in vivo
[18] = AUC (0 to 24 hrs) in Sprague-Dawley rat at 0.3 mg/kg, po qd administered via gavage measured on day 11 by LC-MS/MS analysis; type: ADME, organism-based; set-up: dose 0.3 mg/kg, time < 24 hr, route oral; settings: in vivo
[19] = AUC (0 to 24 hrs) in Sprague-Dawley rat at 0.1 mg/kg, po qd administered via gavage measured on day 1 by LC-MS/MS analysis; type: ADME, organism-based; set-up: time < 24 hr, dose 0.1 mg/kg, route oral; settings: in vivo
[20] = AUC (0 to 24 hrs) in Sprague-Dawley rat at 0.003 mg/kg, po qd administered via gavage measured on day 11 by LC-MS/MS analysis; type: ADME, organism-based; set-up: time < 24 hr, dose 0.003 mg/kg, route oral; settings: in vivo
[21] = AUC (0 to 24 hrs) in Sprague-Dawley rat at 0.003 mg/kg, po qd administered via gavage measured on day 1 by LC-MS/MS analysis; type: ADME, organism-based; set-up: time < 24 hr, dose 0.003 mg/kg, route oral; settings: in vivo
[22] = Cmax in Sprague-Dawley rat at 1 mg/kg, po qd administered via gavage measured on day 11 by LC-MS/MS analysis; type: ADME, organism-based; set-up: dose 1 mg/kg, route oral; settings: in vivo
[23] = Cmax in Sprague-Dawley rat at 1 mg/kg, po qd administered via gavage measured on day 1 by LC-MS/MS analysis; type: ADME, organism-based; set-up: dose 1 mg/kg, route oral; settings: in vivo
[24] = Cmax in Sprague-Dawley rat at 0.3 mg/kg, po qd administered via gavage measured on day 1 by LC-MS/MS analysis; type: ADME, organism-based; set-up: dose 0.3 mg/kg, route oral; settings: in vivo
[25] = Cmax in Sprague-Dawley rat at 0.1 mg/kg, po qd administered via gavage measured on day 11 by LC-MS/MS analysis; type: ADME, organism-based; set-up: dose 0.1 mg/kg, route oral; settings: in vivo
[26] = Cmax in Sprague-Dawley rat at 0.03 mg/kg, po qd administered via gavage measured on day 1 by LC-MS/MS analysis; type: ADME, organism-based; set-up: dose 0.03 mg/kg, route oral; settings: in vivo
[27] = Cmax in Sprague-Dawley rat at 0.01 mg/kg, po qd administered via gavage measured on day 1 by LC-MS/MS analysis; type: ADME, organism-based; set-up: dose 0.01 mg/kg, route oral; settings: in vivo
[28] = Cmax in Sprague-Dawley rat at 0.003 mg/kg, po qd administered via gavage measured on day 11 by LC-MS/MS analysis; type: ADME, organism-based; set-up: dose 0.003 mg/kg, route oral; settings: in vivo
[29] = Protein binding in rat plasma at 0.01 to 0.05 mg/kg, po qd administered via gavage by LC-MS/MS analysis; type: ADME, organism-based; settings: read-out: PPB
[30] = Half life in dog at 0.5 mg/kg, iv by LC-MS/MS analysis; type: ADME, organism-based, Canis lupus familiaris; settings: in vivo
Outline: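 Single IV dose given as a solution. Mouse and rat received it in 75% PEG300:25% D5W. Dog received it in 20% PEG300, 5% solutol and 75% carbonate buffer pH = 8. Plasma was sampled for PK parameters.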

[31] = Cmax in dog at 2 mg/kg, po administered via gavage by LC-MS/MS analysis; type: ADME, organism-based, Canis lupus familiaris; set-up: dose 2 mg/kg, route oral; settings: in vivo
Outline: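 Single oral dose given as a suspension in 0.5% methylcellulose, 0.5% Tween80 and 99% water. Doses were 10 mg/kg in mouse, 1 mg/kg in rat and 2 mg/kg in dog.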

[32] = Protein binding in mouse plasma at 5 mg/kg, iv or 10 mg/kg, po administered via gavage by LC-MS/MS analysis; type: ADME, organism-based; settings: read-out: PPB
Canis familiaris [33] = assay: Drug metabolism in dog assessed as taurine conjugated metabolite formation at 0.5 mg/kg, iv or 2 mg/kg, po administered via gavage by LC-MS/MS analysis; type: ADME, organism-based, Canis lupus familiaris; settings: in vivo
Outline: (§3)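 Plasma samples were taken from the dog PK studies. The IV solution was 20% PEG300, 5% solutol and 75% carbonate buffer pH = 8. The PO suspension was 0.5% methylcellulose, 0.5% Tween80 and 99% water. Samples were screened for taurine- and glycine-conjugated metabolites and for the acylglucuronide.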

Canis familiaris [34] = assay: Drug metabolism in dog assessed as glycine conjugated metabolite formation at 0.5 mg/kg, iv or 2 mg/kg, po administered via gavage by LC-MS/MS analysis; type: ADME, organism-based, Canis lupus familiaris; settings: in vivo; outline: as §3

In the case of `O=C(O)c1cc(F)c2nc(N3C4CCC3CC(OCc3c(-c5ccccc5OC(F)(F)F)noc3C3CC3)C4)sc2c1` (centres undefined), the Activity (Rattus norvegicus [1]) is reported as “Dose-dependent effect”, the solubility [2] is reported as 600 µM (≈ 362 µg/mL) and the pKa [3] is reported as 4. The half-life [4] was 3.7 h, the AUC [5] was 6.04 µM·h and the Activity (Rattus norvegicus [6]) was “Active”. The Activity (Rattus norvegicus [7]) was “Active”, the Activity (Rattus norvegicus [8]) was 79% and the concentration at 1 h [9] was 84.5 nM. The concentration at 1 h [10] was 27.4 nM, the concentration at 1 h [11] was 3.95 nM and the concentration at 1 h [12] was 11.9 nM. It also gave a concentration at 1 h [13] of 2.92 nM, an AUC/dose (Rattus norvegicus [14]) of 448 nM·h and an AUC/dose (Rattus norvegicus [15]) of 633 nM·h. It also gave an AUC/dose (Rattus norvegicus [16]) of 756 nM·h, an AUC at 24 h [17] of 0.562 µM·h and an AUC at 24 h [18] of 0.19 µM·h. The AUC(0-t) at 24 h [19] was 0.041 µM·h, the AUC at 24 h [20] was 0.002 µM·h and the AUC(0-t) at 24 h [21] was 0.002 µM·h. For the same molecule, the Cmax [22] was 43.1 nM, the Cmax [23] was 39.3 nM and the Cmax [24] was 13.5 nM. The Cmax [25] was 7.1 nM, the Cmax [26] was 1.5 nM and the Cmax [27] was 0.44 nM. It also gave a Cmax [28] of 0.26 nM, a fraction unbound [29] of 0.001 and a half-life [30] of 7.4 h. For the same molecule, the Cmax [31] was 332 nM, the fraction unbound [32] was 0.001 and the Drug metabolism (Canis familiaris [33]) was “Metabolite_Notdetected”. The Drug metabolism (Canis familiaris [34]) was “Metabolite_Notdetected”.
